Measurements from ChEMBL document CHEMBL5230149, “Discovery of novel ketoxime ether derivatives with potent FXR agonistic activity, oral effectiveness and high liver/blood ratio” (Bioorg Med Chem, 2021).
One block for each compound: values may come before it. Calls of active or inactive are those of the source. No cut-off for these calls is given here.

Experiments:
[1] = biological target: T1, Bile acid receptor (Mus musculus) (UniProt Q60641); assay: Agonist activity at FXR in C57BL/6J mouse hepatocytes assessed as fold upregulation of SHP mRNA expression at 10 uM incubated for 24 hrs by qRT-PCR analysis relative to control; type: cell-based; conditions: Hepatocyte
T1 sequence (whole entry): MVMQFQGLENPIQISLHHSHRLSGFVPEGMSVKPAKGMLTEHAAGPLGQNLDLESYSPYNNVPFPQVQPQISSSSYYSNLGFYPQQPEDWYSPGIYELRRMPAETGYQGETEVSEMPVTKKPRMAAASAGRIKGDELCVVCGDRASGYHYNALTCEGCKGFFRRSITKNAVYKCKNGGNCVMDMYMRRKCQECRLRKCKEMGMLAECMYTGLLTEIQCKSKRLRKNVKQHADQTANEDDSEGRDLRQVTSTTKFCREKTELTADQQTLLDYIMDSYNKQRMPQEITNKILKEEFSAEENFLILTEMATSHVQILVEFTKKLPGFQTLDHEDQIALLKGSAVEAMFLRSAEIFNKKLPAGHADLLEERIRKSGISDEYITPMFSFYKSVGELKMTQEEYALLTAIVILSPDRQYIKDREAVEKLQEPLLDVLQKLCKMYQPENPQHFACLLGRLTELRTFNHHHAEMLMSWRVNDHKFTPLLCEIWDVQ
Outline: (§1)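 Hepatocytes isolated from overnight-fasted male C57BL/6J mice (8–12 weeks), allowed 4 h to adhere, then given vehicle (0.5% DMSO) or compound at 0.4, 2 and 10 μM for 24 h. TRIzol RNA extraction, then qRT-PCR with GAPDH normalization by ΔΔCt. Values are expressed as fold over vehicle (mean ± S.E.M, n = 3).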

[2] = biological target: T1, Bile acid receptor (Mus musculus); assay: In vivo agonist activity at FXR in C57BL/6J mouse assessed as downregulation of CYP7A1 mRNA expression in liver at 10 mg/kg, po measured after 6 hrs by qRT-PCR analysis; type: functional, organism-based
Outline: (§2)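 Male C57BL/6J mice (7–8 weeks) were fasted 3 h, then dosed orally once in 0.25% CMC-Na (wt/vol) vehicle. Sacrificed 6 h post-dose; liver snap-frozen at -80 °C. TRIzol RNA extraction and qRT-PCR with GAPDH normalization (ΔΔCt). Results are fold over vehicle group (mean ± S.E.M, n = 6).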

[3] = Ratio of drug uptake in ICR mouse liver to plasma at 15 mg/kg, po measured after 8 hrs by LC-MS/MS analysis; type: ADME, organism-based
Outline: (§3)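 Overnight-fasted male ICR mice (n = 3 per time point) received single oral 15 mg/kg and were refed 2 h later. Blood and liver were taken at 1.5, 4 and 8 h. Serum (10 µL) was precipitated with 100 µL methanol/acetonitrile (1:1). Liver was homogenized in ten times its weight of the same solvent. Supernatants were diluted 1:1 in ACN/H₂O and analyzed by LC-MS/MS. The ratio is liver conc (ng/g) over plasma conc (ng/mL).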

[4] = Ratio of drug uptake in ICR mouse liver to plasma at 15 mg/kg, po measured after 4 hrs by LC-MS/MS analysis; type: ADME, organism-based; outline: as §3
[5] = Ratio of drug uptake in ICR mouse liver to plasma at 15 mg/kg, po measured after 1.5 hrs by LC-MS/MS analysis; type: ADME, organism-based; outline: as §3
[6] = biological target: T1, Bile acid receptor (Mus musculus); assay: In vivo agonist activity at FXR in C57BL/6J mouse assessed as downregulation of CYP8B1 mRNA expression in liver at 10 mg/kg, po measured after 6 hrs by qRT-PCR analysis; type: functional, organism-based; outline: as §2
[7] = biological target: T2, Bile acid receptor (Homo sapiens, UniProt Q96RI1); assay: Agonist activity at human FXR expressed in human Huh-7 cells co-transfected with FXRE-Luc reporter plasmid assessed as receptor transactivation incubated for 16 hrs by luciferase reporter gene assay; type: cell-based
T2 sequence (Q96RI1 whole entry): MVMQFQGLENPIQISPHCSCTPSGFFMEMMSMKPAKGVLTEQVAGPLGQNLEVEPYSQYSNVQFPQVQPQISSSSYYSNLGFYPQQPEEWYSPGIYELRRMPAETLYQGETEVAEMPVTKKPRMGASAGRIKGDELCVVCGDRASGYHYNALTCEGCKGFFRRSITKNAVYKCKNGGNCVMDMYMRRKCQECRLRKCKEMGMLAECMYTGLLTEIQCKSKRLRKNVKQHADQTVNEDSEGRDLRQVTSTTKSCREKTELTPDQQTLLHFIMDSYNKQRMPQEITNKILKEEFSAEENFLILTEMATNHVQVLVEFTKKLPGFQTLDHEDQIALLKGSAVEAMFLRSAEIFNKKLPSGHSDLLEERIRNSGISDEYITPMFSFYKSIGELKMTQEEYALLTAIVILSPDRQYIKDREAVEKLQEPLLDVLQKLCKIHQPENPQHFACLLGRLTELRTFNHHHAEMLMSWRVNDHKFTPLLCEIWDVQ

[8] = biological target: T1, Bile acid receptor (Mus musculus); assay: In vivo agonist activity at FXR in C57BL/6J mouse assessed as fold upregulation of SHP mRNA expression in ileum at 10 mg/kg, po measured after 6 hrs by qRT-PCR analysis relative to control; type: functional, organism-based
Outline: (§4)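 Fasting of male C57BL/6J mice (7–8 weeks) for 3 h preceded a single oral dose in 0.25% CMC-Na (wt/vol). Ileum was collected 6 h after dosing and snap-frozen. RNA was extracted with TRIzol for qRT-PCR, normalized to GAPDH (ΔΔCt). Reported as fold of vehicle group (mean ± SEM, n = 6).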

[9] = biological target: T3, G-protein coupled bile acid receptor 1 (Homo sapiens, UniProt Q8TDU6); assay: Agonist activity at human TGR5 expressed in HEK293 cells co-transfected with CRE-Luc reporter plasmid assessed as receptor transactivation incubated for 5.5 hrs by luciferase reporter gene assay; type: cell-based
T3 sequence (Q8TDU6 whole entry): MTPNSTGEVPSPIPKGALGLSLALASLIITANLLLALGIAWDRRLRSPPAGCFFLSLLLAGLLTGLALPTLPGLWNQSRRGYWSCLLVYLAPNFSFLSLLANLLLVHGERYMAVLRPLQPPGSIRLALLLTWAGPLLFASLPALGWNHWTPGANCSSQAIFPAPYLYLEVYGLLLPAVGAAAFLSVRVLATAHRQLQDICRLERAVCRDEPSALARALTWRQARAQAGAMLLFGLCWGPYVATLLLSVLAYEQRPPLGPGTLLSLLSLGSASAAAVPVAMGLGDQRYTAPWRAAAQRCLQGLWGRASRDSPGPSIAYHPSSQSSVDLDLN

[10] = biological target: T1, Bile acid receptor (Mus musculus); assay: In vivo agonist activity at FXR in C57BL/6J mouse assessed as fold upregulation of FGF15 mRNA expression in ileum at 10 mg/kg, po measured after 6 hrs by qRT-PCR analysis relative to control; type: functional, organism-based; outline: as §4
[11] = Plasma concentration in ICR mouse at 15 mg/kg, po measured after 1.5 hrs by LC-MS/MS analysis; type: ADME, organism-based; outline: as §3
[12] = Drug uptake in ICR mouse liver at 15 mg/kg, po measured after 1.5 hrs by LC-MS/MS analysis; type: ADME, organism-based; conditions: read-out: Drug uptake; outline: as §3
[13] = Drug uptake in ICR mouse liver at 15 mg/kg, po measured after 8 hrs by LC-MS/MS analysis; type: ADME, organism-based; conditions: read-out: Drug uptake; outline: as §3
[14] = biological target: T4, TGR5 (G-protein coupled bile acid receptor 1) (Homo sapiens, UniProt Q8TDU6); assay: Agonist activity at human TGR5 expressed in HEK293 cells co-transfected with CRE-Luc reporter plasmid assessed as receptor transactivation incubated for 5.5 hrs by luciferase reporter gene assay relative to OCA; type: cell-based; conditions: read-out: Efficacy
T4 sequence (Q8TDU6 whole entry): T3 sequence (Q8TDU6 whole entry)

[15] = biological target: T1, Bile acid receptor (Mus musculus); assay: In vivo agonist activity at FXR in C57BL/6J mouse assessed as fold upregulation of SHP mRNA expression in liver at 10 mg/kg, po measured after 6 hrs by qRT-PCR analysis relative to control; type: functional, organism-based; outline: as §2
[16] = Plasma concentration in ICR mouse at 15 mg/kg, po measured after 4 hrs by LC-MS/MS analysis; type: ADME, organism-based; outline: as §3
[17] = Drug uptake in ICR mouse liver at 15 mg/kg, po measured after 4 hrs by LC-MS/MS analysis; type: ADME, organism-based; conditions: read-out: Drug uptake; outline: as §3
[18] = biological target: T1, Bile acid receptor (Mus musculus); assay: Agonist activity at FXR in C57BL/6J mouse hepatocytes assessed as upregulation of BSEP mRNA expression at 0.4 to 10 uM incubated for 24 hrs by qRT-PCR analysis; type: cell-based; conditions: Hepatocyte, filed as agonist, dose 0.4-10 µM; outline: as §1
[19] = biological target: T1, Bile acid receptor (Mus musculus); assay: Agonist activity at FXR in C57BL/6J mouse hepatocytes assessed as upregulation of SHP mRNA expression incubated for 24 hrs by qRT-PCR analysis; type: cell-based; conditions: Hepatocyte, filed as agonist, dose 0.4-10 µM; outline: as §1
[20] = Plasma concentration in ICR mouse at 15 mg/kg, po measured after 8 hrs by LC-MS/MS analysis; type: ADME, organism-based; outline: as §3

fold change (FC) [1]: > 40
Activity [2]: Active
Kp at 8 h [3]: 43
Kp at 4 h [4]: 57
Kp at 1.5 h [5]: 37
Activity [6]: Active
EC50 [7]: 45.2 nM
fold change (FC) [8]: 20
fold change (FC) [10]: 5
concentration at 1.5 h [11]: 124 ng/mL
concentration at 1.5 h [12]: 4530 ng/g
concentration at 8 h [13]: 341 ng/g
fold change (FC) [15]: 2
concentration at 4 h [16]: 45.4 ng/mL
concentration at 4 h [17]: 2610 ng/g
Activity [19]: Dose-Dependent Effect
concentration at 8 h [20]: 7.8 ng/mL
Compound: C/C(=N\OCc1cc(C(=O)O)ccc1C#N)c1ccc(OCc2c(-c3c(Cl)cccc3Cl)noc2C2CC2)cc1Cl
EC50 [9]: > 100000 nM
Emax at 5.5 h [14]: 1.1%
Activity [18]: Active

EC50 [7]: 134 nM
Compound: C/C(=N\OCc1ccc(C(=O)O)cc1)c1ccc(OCc2c(-c3c(Cl)cccc3Cl)noc2C2CC2)cc1Cl

EC50 [7]: 75.4 nM
Compound: C/C(=N\OCc1ccccc1C(=O)O)c1ccc(OCc2c(-c3c(Cl)cccc3Cl)noc2C2CC2)cc1Cl

Activity [2]: Active
Activity [6]: Active
concentration at 1.5 h [11]: 56.7 ng/mL
concentration at 1.5 h [12]: 4340 ng/g
concentration at 8 h [13]: 941 ng/g
concentration at 4 h [16]: 45.2 ng/mL
concentration at 4 h [17]: 3580 ng/g
Activity [19]: Dose-Dependent Effect
concentration at 8 h [20]: 8.4 ng/mL
Compound: C/C(=N\OCc1cc(C(=O)O)ccc1C#N)c1ccc(OCc2c(-c3ccccc3OC(F)(F)F)noc2C2CC2)cc1Cl
EC50 [9]: > 100000 nM
Emax at 5.5 h [14]: 0.6%
Activity [18]: Active

EC50 [7]: 47.4 nM
Compound: C/C(=N\OCc1cccc(C(=O)O)c1)c1ccc(OCc2c(-c3c(Cl)cccc3Cl)noc2C2CC2)cc1Cl

EC50 [7]: 54.8 nM
Compound: C/C(=N\OCc1cncc(C(=O)O)c1)c1ccc(OCc2c(-c3ccccc3OC(F)(F)F)noc2C2CC2)cc1Cl

EC50 [7]: 108 nM
Compound: C/C(=N\OCc1cccc(C(=O)O)c1)c1ccc(OCc2c(-c3ccccc3OC(F)(F)F)noc2C2CC2)cc1Cl

EC50 [7]: 65 nM
Compound: C/C(=N\OCc1cncc(C(=O)O)c1)c1ccc(OCc2c(-c3c(Cl)cccc3Cl)noc2C2CC2)cc1Cl

EC50 [7]: 440 nM
Compound: C/C(=N\OCc1cc(C(=O)O)ccc1C#N)c1ccc(OCc2c(-c3ccccc3OC(F)(F)F)noc2C2CC2)c(C)c1

EC50 [7]: 1390 nM
Compound: C/C(=N\OCc1ccc(C(=O)O)o1)c1ccc(OCc2c(-c3c(Cl)cccc3Cl)noc2C2CC2)cn1

EC50 [7]: 49.7 nM
Compound: C/C(=N\OCc1ccc(C(=O)O)o1)c1ccc(OCc2c(-c3c(Cl)cccc3Cl)noc2C2CC2)cc1Cl
